According to ChEMBL document CHEMBL1141093, “Metabolic regio- and stereoselectivity of cytochrome P450 2D6 towards 3,4-methylenedioxy-N-alkylamphetamines: in silico predictions and experimental validation” (J Med Chem, 2005):

Tests used:
Cytochrome P450 2D6 [1] = target: Cytochrome P450 2D6 (Homo sapiens, UniProt P10635); experiment: Vmax for oxidation to 3,4-OH-MA by cytochrome P450 2D6 (wild type pSP19T7LT); expressed in 10E5 fluorescence units min-1 nmol-1 CYP; assay type: ADME
Procedure, shortened: (§1)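 E. coli membranes expressing His-tagged wild-type or Phe120Ala CYP2D6 (25 nM CYP) were incubated in 50 mM KPi pH 7.4 with 5 mM MgCl2. Substrate was tested at 10 concentrations, 0–200 µM. After 5 min preincubation at 37 °C, an NADPH-regenerating system was added (0.2 mM NADPH final). Reactions ran 10 min and were stopped with HClO4. Products were separated by C18 HPLC and read by fluorescence (ex 280/em 320 nm). Km and Vmax came from nonlinear regression of peak areas; at least two independent experiments.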

Cytochrome P450 2D6 [2] = target: T1, Cytochrome P450 2D6 (Homo sapiens, UniProt P10635, F120A); experiment: Vmax for oxidation to 3,4-OH-MA by cytochrome P450 2D6 (Phe120Ala mutant); expressed in 10E5 fluorescence units min-1 nmol-1 CYP; assay type: ADME; procedure, shortened: as §1
Cytochrome P450 2D6 [3] = target: T1, Cytochrome P450 2D6; experiment: Vmax for oxidation to 3,4-OH-MA by cytochrome P450 2D6 (Phe120Ala mutant); expressed as 10E5 fluorescence units min-1 nmol-1 CYP; expressed in 10E5 fluorescence units min-1 nmol-1 CYP; assay type: ADME; procedure, shortened: as §1
Cytochrome P450 2D6 [4] = target: T1, Cytochrome P450 2D6; experiment: Vmax for oxidation to N-OH-MDMA by cytochrome P450 2D6 (Phe120Ala mutant); expressed in 10E5 fluorescence units min-1 nmol-1 CYP; assay type: ADME; procedure, shortened: as §1
CNC(C)Cc1ccc2c(c1)OCO2 [5] = experiment: (§2) Michaelis-Menten constant for oxidation to 3,4-OH-MA by cytochrome P450 2D6 (Phe120Ala mutant); assay type: ADME, Homo sapiens; procedure, shortened: as §1
CCNC(C)Cc1ccc2c(c1)OCO2 [6] = experiment: as §2; assay type: ADME, Homo sapiens; procedure, shortened: as §1
CCCNC(C)Cc1ccc2c(c1)OCO2 [7] = experiment: as §2; assay type: ADME, Homo sapiens; procedure, shortened: as §1
[8] = test system: CN[C@H](C)Cc1ccc2c(c1)OCO2; experiment: as §2; assay type: ADME, Homo sapiens; procedure, shortened: as §1
[9] = test system: CN[C@@H](C)Cc1ccc2c(c1)OCO2; experiment: as §2; assay type: ADME, Homo sapiens; procedure, shortened: as §1
CNC(C)Cc1ccc2c(c1)OCO2 [10] = experiment: (§3) Michaelis-Menten constant for oxidation to MDA by cytochrome P450 2D6 (Phe120Ala mutant); assay type: ADME, Homo sapiens; procedure, shortened: as §1
CCNC(C)Cc1ccc2c(c1)OCO2 [11] = experiment: as §3; assay type: ADME, Homo sapiens; procedure, shortened: as §1
CCCNC(C)Cc1ccc2c(c1)OCO2 [12] = experiment: as §3; assay type: ADME, Homo sapiens; procedure, shortened: as §1
[13] = test system: CN[C@H](C)Cc1ccc2c(c1)OCO2; experiment: as §3; assay type: ADME, Homo sapiens; procedure, shortened: as §1
[14] = test system: CN[C@@H](C)Cc1ccc2c(c1)OCO2; experiment: as §3; assay type: ADME, Homo sapiens; procedure, shortened: as §1
CNC(C)Cc1ccc2c(c1)OCO2 [15] = experiment: (§4) Michaelis-Menten constant for oxidation to N-OH-MDMA by cytochrome P450 2D6 (Phe120Ala mutant); assay type: ADME, Homo sapiens; procedure, shortened: as §1
CCNC(C)Cc1ccc2c(c1)OCO2 [16] = experiment: as §4; assay type: ADME, Homo sapiens; procedure, shortened: as §1
CCCNC(C)Cc1ccc2c(c1)OCO2 [17] = experiment: as §4; assay type: ADME, Homo sapiens; procedure, shortened: as §1
[18] = test system: CN[C@H](C)Cc1ccc2c(c1)OCO2; experiment: as §4; assay type: ADME, Homo sapiens; procedure, shortened: as §1
[19] = test system: CN[C@@H](C)Cc1ccc2c(c1)OCO2; experiment: as §4; assay type: ADME, Homo sapiens; procedure, shortened: as §1
[20] = substrate: CN[C@H](C)Cc1ccc2c(c1)OCO2; experiment: (§5) Michaelis-Menten constant for oxidation to 3,4-OH-MA by cytochrome P450 2D6 (wild type pSP19T7LT); assay type: ADME, Homo sapiens; procedure, shortened: as §1
[21] = substrate: CNC(C)Cc1ccc2c(c1)OCO2; experiment: as §5; assay type: ADME, Homo sapiens; procedure, shortened: as §1
[22] = substrate: CCCNC(C)Cc1ccc2c(c1)OCO2; experiment: as §5; assay type: ADME, Homo sapiens; procedure, shortened: as §1
[23] = substrate: CN[C@@H](C)Cc1ccc2c(c1)OCO2; experiment: as §5; assay type: ADME, Homo sapiens; procedure, shortened: as §1

T1 sequence (P10635 whole entry F120A): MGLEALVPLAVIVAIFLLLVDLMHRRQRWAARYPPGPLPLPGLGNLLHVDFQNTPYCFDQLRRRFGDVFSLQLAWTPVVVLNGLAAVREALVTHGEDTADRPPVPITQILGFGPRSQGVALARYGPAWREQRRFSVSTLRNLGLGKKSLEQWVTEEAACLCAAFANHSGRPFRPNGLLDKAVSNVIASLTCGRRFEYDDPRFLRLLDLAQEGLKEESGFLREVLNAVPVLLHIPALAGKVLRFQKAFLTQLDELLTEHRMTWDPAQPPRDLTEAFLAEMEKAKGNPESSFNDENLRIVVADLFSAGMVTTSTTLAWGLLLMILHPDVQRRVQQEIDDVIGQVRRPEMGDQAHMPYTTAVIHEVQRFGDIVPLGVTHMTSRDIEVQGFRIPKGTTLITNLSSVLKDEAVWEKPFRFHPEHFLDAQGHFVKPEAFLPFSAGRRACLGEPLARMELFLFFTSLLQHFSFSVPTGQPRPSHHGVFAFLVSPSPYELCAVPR

Q: For `CNC(C)Cc1ccc2c(c1)OCO2` (stereo not drawn) [MIDOMAFETAMINE], which Vmax (Cytochrome P450 2D6 [1]) is on record?
A: 1.2

Q: And the Vmax (Cytochrome P450 2D6 [2])?
A: 2.2

Q: `CN[C@@H](C)Cc1ccc2c(c1)OCO2` was tested. Which Vmax (Cytochrome P450 2D6 [3]) did it give?
A: 2.4

Q: And the Vmax (Cytochrome P450 2D6 [4])?
A: 8.4

Q: What does the source list for `CCNC(C)Cc1ccc2c(c1)OCO2` (stereo not drawn)?
A: Vmax (Cytochrome P450 2D6 [1]): 1.2; Vmax (Cytochrome P450 2D6 [2]): 2.9; Vmax (Cytochrome P450 2D6 [4]): 1.4

Q: “Cytochrome P450 2D6 (Homo sapiens; F120A)” was tested. Which Km (CNC(C)Cc1ccc2c(c1)OCO2 [5]) did it give?
A: 11.8 µM

Q: And the Km (CCNC(C)Cc1ccc2c(c1)OCO2 [6])?
A: 3.3 µM

Q: And the Km (CCCNC(C)Cc1ccc2c(c1)OCO2 [7])?
A: 5.2 µM

Q: And the Km [8]?
A: 13.2 µM

Q: What about the Km [9] of the same molecule?
A: 4.9 µM

Q: What about the Km (CNC(C)Cc1ccc2c(c1)OCO2 [10]) of the same molecule?
A: 14.5 µM

Q: What about the kcat (CNC(C)Cc1ccc2c(c1)OCO2 [10]) of the same molecule?
A: 0.0583 s⁻¹

Q: And the Km (CCNC(C)Cc1ccc2c(c1)OCO2 [11])?
A: 4.5 µM

Q: What about the kcat (CCNC(C)Cc1ccc2c(c1)OCO2 [11]) of the same molecule?
A: 0.07 s⁻¹

Q: What about the Km (CCCNC(C)Cc1ccc2c(c1)OCO2 [12]) of the same molecule?
A: 9.1 µM

Q: What about the kcat (CCCNC(C)Cc1ccc2c(c1)OCO2 [12]) of the same molecule?
A: 0.122 s⁻¹

Q: And the Km [13]?
A: 26.1 µM

Q: And the kcat [13]?
A: 0.0983 s⁻¹

Q: And the Km [14]?
A: 10.3 µM

Q: And the kcat [14]?
A: 0.0633 s⁻¹

Q: And the Km (CNC(C)Cc1ccc2c(c1)OCO2 [15])?
A: 11.2 µM

Q: And the Km (CCNC(C)Cc1ccc2c(c1)OCO2 [16])?
A: 5.7 µM

Q: And the Km (CCCNC(C)Cc1ccc2c(c1)OCO2 [17])?
A: 28 µM

Q: What about the Km [18] of the same molecule?
A: 20.6 µM

Q: What about the Km [19] of the same molecule?
A: 6.9 µM

Q: Which results are given for `CCCNC(C)Cc1ccc2c(c1)OCO2` (stereo not drawn)?
A: Vmax (Cytochrome P450 2D6 [1]): 1.3; Vmax (Cytochrome P450 2D6 [2]): 7.5; Vmax (Cytochrome P450 2D6 [4]): 3

Q: With `CN[C@H](C)Cc1ccc2c(c1)OCO2` as the molecule, how does the Vmax (Cytochrome P450 2D6 [1]) read?
A: 1.2

Q: And the Vmax (Cytochrome P450 2D6 [2])?
A: 2.4

Q: And the Vmax (Cytochrome P450 2D6 [4])?
A: 10.7

B1: Cytochrome P450 2D6 (Homo sapiens) (protein)
chain: MGLEALVPLAVIVAIFLLLVDLMHRRQRWAARYPPGPLPLPGLGNLLHVDFQNTPYCFDQLRRRFGDVFSLQLAWTPVVVLNGLAAVREALVTHGEDTADRPPVPITQILGFGPRSQGVFLARYGPAWREQRRFSVSTLRNLGLGKKSLEQWVTEEAACLCAAFANHSGRPFRPNGLLDKAVSNVIASLTCGRRFEYDDPRFLRLLDLAQEGLKEESGFLREVLNAVPVLLHIPALAGKVLRFQKAFLTQLDELLTEHRMTWDPAQPPRDLTEAFLAEMEKAKGNPESSFNDENLRIVVADLFSAGMVTTSTTLAWGLLLMILHPDVQRRVQQEIDDVIGQVRRPEMGDQAHMPYTTAVIHEVQRFGDIVPLGVTHMTSRDIEVQGFRIPKGTTLITNLSSVLKDEAVWEKPFRFHPEHFLDAQGHFVKPEAFLPFSAGRRACLGEPLARMELFLFFTSLLQHFSFSVPTGQPRPSHHGVFAFLVSPSPYELCAVPR
Q: Which results are given for B1?
A: Km [20]: 2.7 µM; Km [21]: 1.9 µM; Km [22]: 1 µM; Km [23]: 3.3 µM; kcat [23]: 0.02 s⁻¹
